# Hits are enriched below; roughly 3.5% of the tested compounds scored in any of these assays.
# ABCB1 inh = human ABCB1 inhibition, ABCG2 as counter-screen | CCRF-Adr cells, JC-1 efflux, flow cytometry | inhibition, % at 6.6 µM | actives 0.067% (n = 190,000) | AID 1326; in the data active = inhibition above about 40%;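 note: higher value means more JC-1 retained so stronger ABCB1 efflux block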
# Target sequence (P08183 whole entry, looked up): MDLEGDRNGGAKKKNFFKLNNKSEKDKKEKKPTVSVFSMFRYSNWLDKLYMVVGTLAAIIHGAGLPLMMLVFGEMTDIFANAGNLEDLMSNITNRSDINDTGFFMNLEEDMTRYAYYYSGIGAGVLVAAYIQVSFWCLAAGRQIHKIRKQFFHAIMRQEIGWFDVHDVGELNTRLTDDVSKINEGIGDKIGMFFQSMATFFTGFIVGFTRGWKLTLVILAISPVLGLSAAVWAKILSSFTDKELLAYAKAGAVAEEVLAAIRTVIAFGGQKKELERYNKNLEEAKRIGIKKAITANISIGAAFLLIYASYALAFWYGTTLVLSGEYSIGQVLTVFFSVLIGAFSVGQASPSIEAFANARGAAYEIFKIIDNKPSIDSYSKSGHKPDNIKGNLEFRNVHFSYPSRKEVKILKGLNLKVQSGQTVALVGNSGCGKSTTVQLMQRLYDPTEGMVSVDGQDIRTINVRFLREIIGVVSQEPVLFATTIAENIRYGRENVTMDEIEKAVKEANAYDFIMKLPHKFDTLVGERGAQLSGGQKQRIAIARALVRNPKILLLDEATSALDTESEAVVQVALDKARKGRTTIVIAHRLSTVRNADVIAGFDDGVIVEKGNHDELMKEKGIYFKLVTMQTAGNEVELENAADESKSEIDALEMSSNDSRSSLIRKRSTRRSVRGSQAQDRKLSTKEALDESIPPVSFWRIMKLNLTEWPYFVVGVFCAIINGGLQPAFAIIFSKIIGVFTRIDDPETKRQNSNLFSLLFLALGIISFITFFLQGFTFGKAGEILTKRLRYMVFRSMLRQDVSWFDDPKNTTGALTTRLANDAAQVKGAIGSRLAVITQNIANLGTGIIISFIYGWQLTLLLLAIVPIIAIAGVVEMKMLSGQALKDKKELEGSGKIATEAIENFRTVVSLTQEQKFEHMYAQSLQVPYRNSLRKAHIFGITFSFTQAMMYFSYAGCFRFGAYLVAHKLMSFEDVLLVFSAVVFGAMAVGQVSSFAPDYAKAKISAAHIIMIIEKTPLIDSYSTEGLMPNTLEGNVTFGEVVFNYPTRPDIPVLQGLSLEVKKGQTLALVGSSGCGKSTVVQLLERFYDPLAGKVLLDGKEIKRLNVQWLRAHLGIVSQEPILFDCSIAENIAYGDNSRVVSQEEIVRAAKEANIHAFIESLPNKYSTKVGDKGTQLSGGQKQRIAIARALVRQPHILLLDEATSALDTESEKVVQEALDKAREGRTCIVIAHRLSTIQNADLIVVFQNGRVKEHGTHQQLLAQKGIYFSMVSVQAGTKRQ
# ABCG2 block = blocks JC-1 efflux by human ABCG2 transporter. AID 1325. inhibition, % at 6.6 µM. IgMXP3 cells, flow cytometry. actives 0.1% (n = 190,000). Q9UNQ0;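 active = inhibition above 80%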
#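 material = IgMXP3 (ABCG2) plus far-red-tagged CCRF-Adr (ABCB1) cells | amount = 3 million cells/mL, equal mix of both lines | also added = JC-1 transporter substrate | dosing = one concentration, 6.6 µM final | schedule = 10 min at 25 °C | measured by = flow cytometric JC-1 green MFI at 530 nm | read-out basis = percent efflux inhibition, scaled nicardipine 100% to DMSO 0%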
# MEKK3 PB1 HTS = modulators (inhibitors or enhancers) of MEK5 binding to human MEKK3 PB1 domain. Q99759. binding response (% of control), % at 10 µM. bead-based flow cytometry, Alexa488-MEK5 binding to MEKK3; actives lie on both sides; 0 = blocked by unlabeled MEK5, 100 = vehicle. actives 1.4% (n = 290,000);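 active = binding response more than 3 SD above or below the average of its plate-row segment, actives on both sides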;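 note: Alexa488 bead fluorescence after subtracting the streptavidin-only scavenger bead signal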
# MEKK2wt PB1 HTS = raises or lowers MEK5 binding to wildtype human MEKK2 PB1 domain. bead flow cytometry, Alexa488-MEK5 binding to MEKK2 WT; actives lie on both sides. actives 1.1% (n = 290,000). AID 1531. Q9Y2U5. binding response (% of control), % at 10 µM; in the data active = binding response below about 67% or above about 130%
# MEKK2 mut-MEK5 = signal of MEK5 binding to mutant human MEKK2 PB1 domain; actives 0.35% (n = 290,000); AID 1530; bead flow cytometry, Alexa488-MEK5 binding to MEKK2 mutant; percent response, % at 10 µM; in the data active = percent response above about 24%, passing the limit was not always enough
# WT yeast gro inh = growth inhibition of WT yeast, mitochondrial fusion screen | mitochondrial fusion phenotypic screen, WT strain | inhibition, % at 10 µM | actives 2.1% (n = 190,000) | AID 1362; in the data active = inhibition above about 58%; tested in S. cerevisiae
# MEKK2wt confirm = raises or lowers MEK5 binding to wildtype human MEKK2, retest; shares compounds with MEKK3 PB1 HTS; bead flow cytometry, Alexa488-MEK5 binding to MEKK2 WT; actives lie on both sides; binding response (% of control), % at 10 µM; actives 2.4% (n = 5,900); in the data active = binding response below about 16% or above about 210%; inactive = in between
# MEKK2mut-MEK5 = signal of MEK5 binding to mutant human MEKK2, retest. percent response, % at 10 µM. actives 2% (n = 5,900). AID 1893. shares compounds with MEKK3 PB1 HTS. bead flow cytometry, Alexa488-MEK5 binding to MEKK2 mutant; in the data active = percent response mostly above about 71%, no sharp cut-off; inactive = mostly below about 38%;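 note: higher means compound restores mutant binding toward wildtype level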
# MEKK3 confirm = MEKK3-MEK5 PB1 inhibition, single concentration confirmation; shares compounds with MEKK3 PB1 HTS; bead flow cytometry, Alexa488-MEK5 binding to MEKK3; hits give low values; binding response (% of control), % at 10 µM; actives 1.8% (n = 5,900);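 active = binding response below 72% of control, or above a set upper limit, though filed actives all read lower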;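 note: lower values mean stronger disruption of MEK5 binding to MEKK3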
# A number is an active result; i = inactive; nt = no result given; [ ] = another dose, or the depositor's remark.
SMILES,ABCB1 inh,ABCG2 block,MEKK3 PB1 HTS,MEKK2wt PB1 HTS,MEKK2 mut-MEK5,WT yeast gro inh,MEKK2wt confirm,MEKK2mut-MEK5,MEKK3 confirm
O=C1c2ccccc2C(=O)N1OCc1cccc(Cl)c1,i,i,i,i,i,i,nt,nt,nt
COCCN(C(=O)c1ccccc1F)c1nnc(-c2ccc(OC)cc2)s1,nt,nt,i,i,i,nt,nt,nt,nt
CCOC(=O)Cc1csc(NC(=O)c2sc3nc4cc(C)ccc4cc3c2N)n1,i,i,144,i,i,i,i,i,i
COc1ccccc1NC(=S)N1CCOCC1,i,i,73[inhibitor],i,i,i,i,i,i
COc1ccc(C2C(C(=O)Nc3cc(C)on3)c3ccccc3C(=O)N2C)cc1 (stereo not drawn),i,i,i,i,i,i,nt,nt,nt
CN(C)/C=N/c1nc2nccc(-c3ccc(Cl)cc3)n2n1,i,i,i,i,i,i,nt,nt,nt
CN(C)CCNC(=O)CNC(=S)N(Cc1ccccc1)Cc1ccccc1F,i,i,i,i,i,i,nt,nt,nt
COc1ccc(N2CC(C(=O)NCc3ccco3)CC2=O)cc1 (stereo not drawn),i,i,i,i,i,i,nt,nt,nt
COCCN(C(=S)Nc1cc(C)cc(C)c1)C(C)c1cccs1 (stereo not drawn),i,i,i,i,i,i,nt,nt,nt
Cc1cc2c(cc1S(=O)(=O)N1CCN(c3cccc(C(F)(F)F)c3)CC1)OCC(=O)N2,nt,nt,i,i,i,nt,nt,nt,nt
NC(=O)C1=C[C@@H](c2csc3ccccc23)C[C@@H](OCCCCO)O1,i,i,i,i,i,i,nt,nt,nt
CCOc1cc(CNCCc2ccc(S(N)(=O)=O)cc2)cc(Cl)c1OCc1ccccc1,i,i,i,206.0,36.0,i,i,i,i
CSc1c(CC(=O)Nc2ccccc2)n(Cc2ccccc2)c2ccccc12,i,i,i,i,i,i,nt,nt,nt
O=C(Nc1ccc(F)cc1)c1cccnc1NCCc1ccccc1,i,i,142,i,i,i,i,i,i
Cn1cccc1C(=O)NC(=O)CSc1nnc(C2CC2)n1-c1ccccc1,i,i,127.0,i,i,i,i,i,i
CCn1c(CC(=O)Nc2ccc(Cl)c(Cl)c2)nnc1SCc1ccc(Cl)cc1,i,i,8.0[inhibitor],14[inhibitor],i,i,i,i,i
C#CCOCCOCCOCCNc1nc(N2CCN(C(=O)[C@H](CCCCN)n3cc(C(N)CO)nn3)CC2)nc(N2CCN(C(=O)[C@H](CCC(=O)O)n3cc(C(N)Cc4ccc(O)cc4)nn3)CC2)n1 (stereo partly drawn),nt,nt,i,i,i,nt,nt,nt,nt
Cc1cccc(NC(=O)CCS(=O)(=O)c2cc3c(cc2Cl)NC(=O)CO3)c1,nt,nt,i,i,i,nt,nt,nt,nt
COc1ccccc1N(CC(=O)NCC1CCCO1)C(=O)CNS(=O)(=O)c1ccc(Cl)cc1 (stereo not drawn),nt,nt,128.0,i,i,nt,i,i,i
Cc1ccc(OCCn2ccnc2)c([N+](=O)[O-])c1,nt,nt,i,136,i,nt,i,i,i
CC(CCc1ccc(O)cc1)NCCC(c1ccccc1)c1ccccc1 (stereo not drawn),nt,nt,i,144,i,nt,i,i,i
COc1ccccc1NC(=O)CNC(=O)c1ccccc1C,i,i,75[inhibitor],i,i,i,i,i,i
CCCCNC(=S)NC(=O)c1ccccc1Br,i,i,154.0,i,i,i,i,i,i
CC[n+]1c(/C=C/C=C/N(C(C)=O)c2ccccc2)sc2ccccc21,i,i,2.0[inhibitor],nt,i,i,13[inhibitor],i,i
CC(C)(C)NC(=O)CSc1nc(-c2ccc(F)cc2)cs1,i,i,nt,nt,nt,i,nt,nt,nt
SMILES,ABCB1 inh,ABCG2 block,MEKK3 PB1 HTS,MEKK2wt PB1 HTS,MEKK2 mut-MEK5,WT yeast gro inh,MEKK2wt confirm,MEKK2mut-MEK5,MEKK3 confirm
S=C(NCC1CCCO1)NC12CC3CC(CC(C3)C1)C2 (stereo not drawn),i,i,4.0[inhibitor],6.0[inhibitor],i,68,i,i,i
Cc1ccccc1-n1c(SCc2c(C)noc2C)nnc1-c1ccncc1,i,i,i,i,i,i,nt,nt,nt
CCCN1CCN(S(=O)(=O)c2ccc(-n3cnnn3)cc2)CC1,nt,nt,i,i,i,nt,nt,nt,nt
COc1cccc(CNC(=O)CCCSc2ccccc2)c1,nt,nt,i,i,i,nt,nt,nt,nt
Clc1ccc2nc(N3CCNCC3)nc(-c3ccccc3)c2c1,i,i,i,152.0,i,i,i,i,i
C#CCOCCOCCOCCNc1nc(N2CCN(C(=O)C([C@@H](C)CC)n3cc(C(N)CC(C)C)nn3)CC2)nc(N2CCN(C(=O)[C@H](CCC(=O)O)n3cc(C(N)Cc4ccc(O)cc4)nn3)CC2)n1 (stereo partly drawn),i,i,i,i,i,i,nt,nt,nt
CNCCCN1c2ccccc2CCc2ccccc21,i,i,i,i,i,i,nt,nt,nt
O=C(CSc1ccc(-c2ccco2)nn1)NCc1ccc(F)cc1,i,i,i,i,i,i,nt,nt,nt
NNC(=O)c1c(O)c2cccc3c2n(c1=O)CCC3,nt,nt,i,i,i,nt,nt,nt,nt
CCOc1ccccc1OCC(=O)Nc1nc2ccccc2[nH]1,i,i,i,i,i,i,nt,nt,nt
O=C(Nc1ccc(Cl)cn1)c1ccc2c(Cl)c3c(nc2c1)CCC3,nt,nt,40[inhibitor],47[inhibitor],i,nt,i,i,70
COC(=O)c1ccc(C2c3c(oc4ccccc4c3=O)C(=O)N2CCCN2CCOCC2)cc1 (stereo not drawn),i,i,nt,nt,nt,i,nt,nt,nt
Cc1ccc(-n2c(C)cc(C(=O)COc3cccnc3[N+](=O)[O-])c2C)cc1,i,i,152.0,i,i,i,i,i,i
Cc1nc(Oc2ccc(S(=O)(=O)N3CCOCC3)cc2Cl)c2c3c(sc2n1)CCCC3,i,i,i,i,i,i,nt,nt,nt
CCCCN(C)CC(O)Cn1cc(/C=C/C(=O)c2ccc(OCC)cc2)c2ccccc21 (stereo not drawn),nt,nt,i,200,62,nt,i,i,i
CCN(CC)c1ccc(C=Nc2ccccc2C)c(O)c1,i,i,140.0,i,i,i,i,i,i
O=c1[nH]c2ccc(NC(=S)NCCc3ccccc3)cc2[nH]1,nt,nt,41[inhibitor],44[inhibitor],i,nt,i,i,i
CC(=O)c1c(C)[nH]c(C(=O)OCC(=O)Nc2ccc(Cl)c(S(=O)(=O)N(C)C)c2)c1C,nt,nt,38.0[inhibitor],43.0[inhibitor],i,nt,i,i,i
O=C(NCCCO)c1ccc(CSc2nc3ccccc3c(=O)[nH]2)cc1,nt,nt,128.0,i,i,nt,i,i,i
CCOc1ccccc1C(=O)N[C@H](C(=O)OCc1cc([N+](=O)[O-])cc2c1OCOC2)C(C)C,i,i,i,i,i,i,nt,nt,nt
